# According to ChEMBL document CHEMBL2157873, “Development and characterization of endocannabinoid hydrolases FAAH and MAGL inhibitors bearing a benzotriazol-1-yl carboxamide scaffold” (Bioorg Med Chem, 2012):
# Activity calls are given as the source filed them. No cut-off for these calls is given here.
# Assays:
# Monoglyceride lipase [1] = biological target: T1, Monoglyceride lipase (Homo sapiens, UniProt Q99685); test: Inhibition of human MAGL assessed as [3H]-2-OG hydrolysis preincubated for 30 mins before [3H]-2-OG addition measured after 10 mins by liquid scintillation counting
# T1 sequence (Q99685 whole entry): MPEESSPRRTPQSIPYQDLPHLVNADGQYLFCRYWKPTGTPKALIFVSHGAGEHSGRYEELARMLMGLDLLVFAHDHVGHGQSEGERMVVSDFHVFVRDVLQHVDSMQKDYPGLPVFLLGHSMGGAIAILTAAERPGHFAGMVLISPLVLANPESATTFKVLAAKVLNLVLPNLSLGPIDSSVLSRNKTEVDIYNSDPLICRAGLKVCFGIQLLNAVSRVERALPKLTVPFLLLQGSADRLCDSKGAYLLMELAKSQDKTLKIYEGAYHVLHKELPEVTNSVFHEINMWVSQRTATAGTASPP
# How it was run: (§1)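 [3H]-2-oleoylglycerol then added at 10 µM final. Stopped with methanol-chloroform (1:1), centrifuged 5 min at 700 g, aqueous-phase radioactivity read by liquid scintillation, no-enzyme blank subtracted. Means of three independent experiments in duplicate.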
# Homo sapiens = species: Homo sapiens; test: Selectivity ratio of IC50 for human recombinant FAAH to IC50 for human MAGL
# How it was run: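 Selectivity calculated as IC50 for human FAAH divided by IC50 for human MAGL. Both IC50 values from radiometric hydrolysis assays: [3H]-AEA with MBP-fused FAAH and [3H]-2-OG with pure MAGL. Each assay had 30 min inhibitor preincubation. Means of three independent experiments in duplicate.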
# [2] = biological target: T2, Fatty-acid amide hydrolase 1 (Homo sapiens, UniProt O00519); test: Inhibition of human recombinant FAAH assessed as [3H]-AEA hydrolysis preincubated for 30 mins […] measured after 10 mins by liquid scintillation counting
# T2 sequence (O00519 whole entry): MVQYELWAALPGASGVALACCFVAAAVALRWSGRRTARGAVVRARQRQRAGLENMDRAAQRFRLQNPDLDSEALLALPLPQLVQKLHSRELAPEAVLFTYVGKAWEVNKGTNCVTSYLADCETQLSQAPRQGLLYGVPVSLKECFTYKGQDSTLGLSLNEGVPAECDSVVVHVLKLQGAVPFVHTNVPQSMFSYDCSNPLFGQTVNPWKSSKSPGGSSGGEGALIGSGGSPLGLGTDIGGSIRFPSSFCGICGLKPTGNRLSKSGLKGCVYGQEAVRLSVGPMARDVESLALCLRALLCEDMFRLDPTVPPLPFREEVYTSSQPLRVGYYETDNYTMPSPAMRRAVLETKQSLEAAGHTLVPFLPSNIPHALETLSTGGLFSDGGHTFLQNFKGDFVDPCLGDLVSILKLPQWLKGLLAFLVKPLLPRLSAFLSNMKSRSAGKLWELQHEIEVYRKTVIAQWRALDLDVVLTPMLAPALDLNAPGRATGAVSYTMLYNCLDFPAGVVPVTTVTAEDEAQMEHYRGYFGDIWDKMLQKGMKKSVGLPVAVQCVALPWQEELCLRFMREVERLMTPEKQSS
# How it was run: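 Human FAAH fused to maltose-binding protein, preincubated 30 min at 22 °C with inhibitor at various concentrations (Tris 10 mM, EDTA 1 mM, pH 8.0, inhibitor in DMSO). [3H]-anandamide (50,000 dpm) added, 10 min at 37 °C. Stopped with cold methanol/chloroform (1:1), aqueous-phase radioactivity by scintillation, blank subtracted, percent of control fitted as dose-response. Three independent experiments in duplicate.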
# [3] = biological target: T3, Fatty-acid amide hydrolase 1 (Homo sapiens) (UniProt O00519); test: Inhibition of human recombinant FAAH assessed as [3H]-AEA hydrolysis preincubated for 30 mins […] measured at 10^-5 M after 10 mins by liquid scintillation counting
# T3 sequence (whole entry): T2 sequence (O00519 whole entry)
# Monoglyceride lipase [4] = biological target: T1, Monoglyceride lipase; test: Inhibition of MAGL; how it was run: as §1
# Monoglyceride lipase [5] = biological target: T1, Monoglyceride lipase; test: Irreversible inhibition of human MAGL using p-nitrophenylpropionate as substrate
# How it was run: (§2)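 MAGL (3 ng; Tris 50 mM, LDAO 0.1%, pH 8.0) added to p-nitrophenylpropionate (1.25 mM) plus inhibitor at various concentrations, both in DMSO. […] Done four times in quadruplicate.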
# [6] = biological target: T4, Monoglyceride lipase (Homo sapiens) (UniProt Q99685); test: Irreversible inhibition of human MAGL assessed as [3H]-2-OG hydrolysis preincubated for 30 mins before [3H]-2-OG addition measured at 10^-8 M to 10^-9 M measured after 300 fold dilution rapid dilution assay
# T4 sequence (whole entry): T1 sequence (Q99685 whole entry)
# How it was run: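 Human MAGL (800 ng in Tris 50 mM, BSA 0.15%, pH 8.0) incubated 30 min at room temperature with inhibitor at 10^-8 or 10^-9 M in the mixture (DMSO). Diluted 300-fold in buffer, 15 min incubation, then [3H]-2-OG hydrolase activity read on an aliquot holding 10 ng enzyme by the standard radiometric method. Performed two times in triplicate.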
# [7] = biological target: T4, Monoglyceride lipase (Homo sapiens); test: Ratio of JZL184 IC50 to compound IC50 for human MAGL
# [8] = biological target: Monoglyceride lipase (Homo sapiens) (UniProt Q99685); test: Ratio of JZL184 IC50 to compound IC50 for human MAGL
# [9] = biological target: T4, Monoglyceride lipase (Homo sapiens); test: Ratio of Kinact to Ki for human MAGL using p-nitrophenylpropionate as substrate; how it was run: as §2
# [10] = biological target: T2, Fatty-acid amide hydrolase 1; test: Inhibition of FAAH
# How it was run: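 Human FAAH fused to maltose-binding protein, preincubated 30 min at 22 °C with inhibitor (various concentrations, in DMSO) in Tris 10 mM, EDTA 1 mM, pH 8.0. [³H]-anandamide substrate added, then 10 min at 37 °C. Stopped with cold methanol/chloroform (1:1). Aqueous-phase radioactivity counted by liquid scintillation, with the no-enzyme blank subtracted. Activity taken as percent of control; IC50 from dose-response curves; three independent experiments in duplicate.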
Compound,IC50 (Monoglyceride lipase [1]) [nM],Ratio IC50 (Homo sapiens),IC50 [2] [nM],other results
O=C(N1CCN(Cc2ccccc2)CC1)n1nnc2ccccc21,8,2.4,19,
O=C(NC1CCCCC1)c1cc(N2CCN(C(=O)n3nnc4ccccc43)CC2)ccc1[N+](=O)[O-],41,12,490,
O=C(NC1CCCCC1)c1cccc(CN2CCN(C(=O)n3nnc4ccccc43)CC2)c1,13,3.4,44,
O=C(N1CCN(Cc2cccc3ccccc23)CC1)n1nnc2ccccc21,3,4,13,
O=C(N1CCN(Cc2ccc(F)cc2)CC1)n1nnc2ccccc21,10,1.5,15,
O=C(c1cc(N2CCN(C(=O)n3nnc4ccccc43)CC2)ccc1[N+](=O)[O-])N1CCCCC1,38,60,2290,
O=C(N1CCN(Cc2cccc(Cl)c2)CC1)n1nnc2ccccc21,2,4.5,9,
O=C(N1CCN(Cc2cccc([N+](=O)[O-])c2)CC1)n1nnc2ccccc21,8,5.4,43,
CN(C)C(=O)c1cccc(CN2CCN(C(=O)n3nnc4ccccc43)CC2)c1,102,2.7,275,
O=C(N1CCN(Cc2ccc(Cl)cc2)CC1)n1nnc2ccccc21,11,1.5,17,
CN1CCN(C(=O)c2cc(N3CCN(C(=O)n4nnc5ccccc54)CC3)ccc2[N+](=O)[O-])CC1,141,> 100,,inhibition [3]: 40%
O=C(N1CCN(c2ccccc2)CC1)n1nnc2ccccc21,21,0.5,11,
O=C(N1CCN(C(c2ccccc2)c2ccccc2)CC1)n1nnc2ncccc21,,,,IC50 (Monoglyceride lipase [4]): 4 nM
CC(C)NC(=O)c1ccc(N2CCN(C(=O)n3nnc4ccccc43)CC2)c([N+](=O)[O-])c1,372,0.43,158,
CN1CCN(C(=O)c2cccc(CN3CCN(C(=O)n4nnc5ccccc54)CC3)c2)CC1,324,4.3,1380,
Cc1ccccc1N1CCN(C(=O)n2nnc3ccccc32)CC1,71,0.04,3,
O=C(N1CCC(Cc2ccccc2)CC1)n1nnc2ccccc21,3,0.7,2,
O=C(N1CCN(C(c2ccccc2)c2ccccc2)CC1)n1nnc2ccccc21,0.54,1040,562,Ki (Monoglyceride lipase [5]): 75.7 nM; inhibition [6]: Active; Ratio IC50 [7]: 70; Ratio IC50 [8]: 70; Ratio [9]: 208000
O=C(N1CCN(Cc2ccc(-c3ccccc3)cc2)CC1)n1nnc2ccccc21,62,0.3,18,
O=C(N1CCN(C/C=C/c2ccccc2)CC1)n1nnc2ccccc21,33,0.8,28,

Compound,IC50 (Monoglyceride lipase [1]) [nM],Ratio IC50 (Homo sapiens),IC50 [2] [nM],other results
O=C(c1cccc(CN2CCN(C(=O)n3nnc4ccccc43)CC2)c1)N1CCCCC1,36,1.6,58,
O=C(c1ccc(N2CCN(C(=O)n3nnc4ccccc43)CC2)c([N+](=O)[O-])c1)N1CCOCC1,955,2,1950,
O=C(NCCc1ccc(O)c(O)c1)n1nnc2ccccc21,10500,,,
O=C(O)c1cccc(CN2CCN(C(=O)n3nnc4ccccc43)CC2)c1,676,41,27500,
COc1ccc(N2CCN(C(=O)n3nnc4ccccc43)CC2)cc1,32,0.47,15,
O=C(N1CCN(Cc2ccc3ccccc3c2)CC1)n1nnc2ccccc21,9,1.3,12,
O=C(N1CCN(Cc2ccc(Br)cc2)CC1)n1nnc2ccccc21,9,2.5,22,
O=C(N1CCN(Cc2ccc([N+](=O)[O-])cc2)CC1)n1nnc2ccccc21,12,7.6,89,
CN(C)C(=O)c1cc(N2CCN(C(=O)n3nnc4ccccc43)CC2)ccc1[N+](=O)[O-],63,79,5010,
O=C(N1CCN(c2ccccc2[N+](=O)[O-])CC1)n1nnc2ccccc21,224,0.08,19,
CC(C)NC(=O)c1cc(N2CCN(C(=O)n3nnc4ccccc43)CC2)ccc1[N+](=O)[O-],234,8.9,2090,
O=C(N1CCN(Cc2ccccc2-c2ccccc2)CC1)n1nnc2ccccc21,33,1,32,
O=C(Oc1ccc([N+](=O)[O-])cc1)N1CCC(C(O)(c2ccc3c(c2)OCO3)c2ccc3c(c2)OCO3)CC1,,,36300,IC50 [10]: 4690 nM
O=C(N1CCN(c2ccccc2F)CC1)n1nnc2ccccc21,30,0.44,13,
O=C(N1CCN(Cc2cccc(-c3ccccc3)c2)CC1)n1nnc2ccccc21,23,0.4,9,
O=C(N1CCN(c2ccc([N+](=O)[O-])cc2)CC1)n1nnc2ccccc21,20,1.7,34,
O=C(Nc1ccccc1)c1cc(N2CCN(C(=O)n3nnc4ccccc43)CC2)ccc1[N+](=O)[O-],19,19,363,
O=C(Nc1ccccc1)c1cccc(CN2CCN(C(=O)n3nnc4ccccc43)CC2)c1,7,4.8,35,
O=C(c1cc(N2CCN(C(=O)n3nnc4ccccc43)CC2)ccc1[N+](=O)[O-])N1CCOCC1,162,> 100,,inhibition [3]: 40%
